Assay results pooled from the literature.
Lines come from different studies, so protocols differ.
PDE2A: cGMP-dependent 3',5'-cyclic phosphodiesterase (PDE2A, Homo sapiens, UniProt O00408)
MMP8: Neutrophil collagenase (MMP8, Homo sapiens, UniProt P22894)
AR: Androgen receptor (AR, Homo sapiens, UniProt P10275)

| SMILES | target | effect on | mode | method | tested at | inhibition [%] |
| --- | --- | --- | --- | --- | --- | --- |
| CN(CCN1CCC(OC(=O)Nc2ccccc2-c2ccccc2)CC1)C(=O)c1ccc(CN2CCC(C(N)=O)CC2)cc1 | PDE2A | enzyme activity | inhibitor |  | 1 µM | 1 |
| Cc1ncc(C)n2nc(/C=C/c3nc(N4CCCC4)cc(N4CCOCC4)n3)nc12 | PDE2A | enzyme activity | inhibitor |  | 10 µM | 38 |
| NC(CO)C(=O)N/N=C/c1ccc(O)c(O)c1 (stereo not drawn) | Genome polyprotein, protease (Coxsackievirus B3, UniProt P03313) | enzyme activity | inhibitor | FRET | 50 µM | 55.9 |
| N=C(N)c1ccc2cc(OC(=O)c3ccc(N=C(N)N)cc3)ccc2c1 | MMP8 | enzyme activity | inhibitor |  | 10 µM | 0 |
| C[C@H](C(=O)N[C@H]1COc2ccccc2[C@@H]1S(C)(=O)=O)c1ccc(F)cc1 | Carbonic anhydrase 2 (CA2, Homo sapiens, UniProt P00918) | enzyme activity | inhibitor |  | 10 µM | 8 |
| CC(C)=CCC[C@]1(C)C=Cc2c(O)c3c(c(CC=C(C)C)c2O1)O[C@]12C(=C[C@@H]4C[C@H]1C(C)(C)O[C@@]2(C/C=C(/C)C(=O)O)C4=O)C3=O | N-lysine methyltransferase KMT5A (KMT5A, Homo sapiens, UniProt Q9NQR1) | cell-free assay |  |  | 10 µM | 18 |
| Cn1cc(-c2cc(F)cc(N3CCn4c(cc5c4CCCC5)C3=O)c2CO)cc(Nc2ccc(N3CCN(C4COC4)CC3)cn2)c1=O | G protein-coupled receptor kinase 3 (GRK3, Homo sapiens, UniProt P35626) | enzyme activity | inhibitor |  | 0.1 µM | 0 |
| COc1ccc(S(=O)(=O)N(CC(=O)NO)CC(C)C)cc1 | MMP8 | enzyme activity | inhibitor |  | 10 nM | 5 |
| O=C(Nc1cccnn1)N1CCN([C@@H]2CCOc3cc(C(F)(F)F)ccc32)CC1 | PDE2A | enzyme activity | inhibitor |  | 20 µM | 3 |
| CCN(CC)CCCC[C@H](NC(=O)[C@H](CC(C)C)NC(=O)[C@H](C)NC(=O)[C@H](Cc1ccccc1)NC(=O)c1ccc(C(C)(C)C)cc1)C(=O)N[C@@H](CO)C(=O)OC | Delta-type opioid receptor (OPRD1, Homo sapiens, UniProt P41143) | ligand displacement |  | radioligand | 10 µM | 29 |
| CCOC(=O)c1ccc(OC(=O)CCCCCNC(=N)N)cc1 | MMP8 | enzyme activity | inhibitor |  | 10 µM | 7 |
| Clc1ccc2c(C3CCN(CCc4c[nH]c5ccccc45)CC3)c[nH]c2c1 | AR | ligand displacement |  | radioligand | 10 µM | 25 |
| COc1ccc(S(=O)(=O)N2CCCCC2)cc1C | AR | ligand displacement |  | radioligand | 10 µM | < 30 |
| C#Cc1n[nH]c2c(-c3cn(C(C)c4ccccn4)c(=O)[nH]c3=O)cc(F)cc12 (stereo not drawn) | Misshapen-like kinase 1 (MINK1, Homo sapiens, UniProt Q8N4C8) | enzyme activity | inhibitor |  | 1 µM | -10.4 |
| Cn1cc(-c2cccc(N3CCc4c(sc5c4CC(C)(C)C5)C3=O)c2CO)cc(Nc2ccncn2)c1=O | Dual specificity mitogen-activated protein kinase kinase 6 (MAP2K6, Homo sapiens, UniProt P52564) | enzyme activity | inhibitor |  | 1 µM | 11 |
